Source: ChEMBL document CHEMBL2321652, “Design and synthesis of HIV-1 protease inhibitors for a long-acting injectable drug application” (Bioorg Med Chem Lett, 2013)

Test system: not listed separately
Test: Cytotoxicity against human MT4 cells
Format: cell-based
Settings: not given

Row | Compound | CC50 [nM]
1 | COC(=O)N[C@H](C(=O)N[C@@H](Cc1ccc(-c2ccc(OC)nc2)cc1)[C@@H](O)C[C@@H](Cc1ccccc1F)C(=O)N[C@H]1c2cc(F)cc(Cl)c2OC[C@H]1O)C(C)(C)C | > 10000
2 | COC(=O)N[C@H](C(=O)N[C@@H](Cc1ccc(-c2ccc(OC)nc2)cc1)[C@@H](O)C[C@@H](Cc1ccccc1F)C(=O)N[C@H]1c2cc(Cl)cc(F)c2OC[C@H]1O)C(C)(C)C | > 10000
3 | COC(=O)N[C@H](C(=O)N[C@@H](Cc1ccc(-c2ccc(OC)nc2)cc1)[C@@H](O)C[C@@H](Cc1ccccc1F)C(=O)N[C@H]1c2cc(C)ccc2OC[C@H]1O)C(C)(C)C | > 10000
4 | COC(=O)N[C@H](C(=O)N[C@@H](Cc1ccc(-c2ccc(OC)nc2)cc1)[C@@H](O)C[C@@H](Cc1ccccc1F)C(=O)N[C@H]1c2cc(C)cc(F)c2OC[C@H]1O)C(C)(C)C | > 10000
5 | COC(=O)N[C@H](C(=O)N[C@@H](Cc1ccc(-c2ccc(OC)nc2)cc1)[C@@H](O)C[C@@H](Cc1ccccc1F)C(=O)N[C@H]1[C@H](C)CC[C@H]1O)C(C)(C)C | > 10000

Test system: Human immunodeficiency virus 1
Test: Antiviral activity against wild type Human immunodeficiency virus 1 3B infected in human MT4 cells assessed as inhibition of viral replication in presence of 50% human serum
Settings: not given

Row | Compound | EC50 [nM]
6 | COC(=O)N[C@H](C(=O)N[C@@H](Cc1ccc(-c2ccc(OC)nc2)cc1)[C@@H](O)C[C@@H](Cc1ccccc1F)C(=O)N[C@H]1c2cc(F)cc(Cl)c2OC[C@H]1O)C(C)(C)C | 8.4
7 | COC(=O)N[C@H](C(=O)N[C@@H](Cc1ccc(-c2ccc(OC)nc2)cc1)[C@@H](O)C[C@@H](Cc1ccccc1F)C(=O)N[C@H]1c2cc(Cl)cc(F)c2OC[C@H]1O)C(C)(C)C | 16
8 | COC(=O)N[C@H](C(=O)N[C@@H](Cc1ccc(-c2ccc(OC)nc2)cc1)[C@@H](O)C[C@@H](Cc1ccccc1F)C(=O)N[C@H]1[C@H](C)CC[C@H]1O)C(C)(C)C | 3.3

The next lines start with the values.

Row | EC50 [nM] | Compound
9 | 7.7 | COC(=O)N[C@H](C(=O)N[C@@H](Cc1ccc(-c2ccc(OC)nc2)cc1)[C@@H](O)C[C@@H](Cc1ccccc1F)C(=O)N[C@H]1c2cc(C)ccc2OC[C@H]1O)C(C)(C)C
10 | 9.8 | COC(=O)N[C@H](C(=O)N[C@@H](Cc1ccc(-c2ccc(OC)nc2)cc1)[C@@H](O)C[C@@H](Cc1ccccc1F)C(=O)N[C@H]1c2cc(C)cc(F)c2OC[C@H]1O)C(C)(C)C

Test system: not listed separately
Test: Drug metabolism in human liver microsomes at 1 uM after 15 mins
Format: ADME, Microsome
Settings: read-out: Drug metabolism
Procedure, shortened: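 Human liver microsome incubation at 37 °C for 15 min with compound at 1 µM; turnover expressed as percent of compound metabolized.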

Row | Compound | metabolised at 0.25 h, 1 µM [%]
11 | COC(=O)N[C@H](C(=O)N[C@@H](Cc1ccc(-c2ccc(OC)nc2)cc1)[C@@H](O)C[C@@H](Cc1ccccc1F)C(=O)N[C@H]1c2cc(F)cc(Cl)c2OC[C@H]1O)C(C)(C)C | 8
12 | COC(=O)N[C@H](C(=O)N[C@@H](Cc1ccc(-c2ccc(OC)nc2)cc1)[C@@H](O)C[C@@H](Cc1ccccc1F)C(=O)N[C@H]1c2cc(Cl)cc(F)c2OC[C@H]1O)C(C)(C)C | 23
13 | COC(=O)N[C@H](C(=O)N[C@@H](Cc1ccc(-c2ccc(OC)nc2)cc1)[C@@H](O)C[C@@H](Cc1ccccc1F)C(=O)N[C@H]1[C@H](C)CC[C@H]1O)C(C)(C)C | 99

Further lines, results first:

Row | metabolised at 0.25 h, 1 µM [%] | Compound
14 | 63 | COC(=O)N[C@H](C(=O)N[C@@H](Cc1ccc(-c2ccc(OC)nc2)cc1)[C@@H](O)C[C@@H](Cc1ccccc1F)C(=O)N[C@H]1c2cc(C)ccc2OC[C@H]1O)C(C)(C)C
15 | 48 | COC(=O)N[C@H](C(=O)N[C@@H](Cc1ccc(-c2ccc(OC)nc2)cc1)[C@@H](O)C[C@@H](Cc1ccccc1F)C(=O)N[C@H]1c2cc(C)cc(F)c2OC[C@H]1O)C(C)(C)C

Test system: not listed separately
Test: Plasma clearance in rat at 2 mg/kg, iv
Format: ADME, organism-based
Set-up: dose 2 mg/kg, route intravenous
Settings: not given
Procedure, shortened: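 Single intravenous dose of 2 mg/kg in rats. The formulation is typically 1 mg/mL in PEG400/ethanol/saline (70/20/10). Clearance values are averages from two or three animals. High is >3 L/h/kg (>70% liver blood flow) and low is <1.3 L/h/kg (<30%).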

Row | Compound | clearance [mL/min/kg]
16 | COC(=O)N[C@H](C(=O)N[C@@H](Cc1ccc(-c2ccc(OC)nc2)cc1)[C@@H](O)C[C@@H](Cc1ccccc1F)C(=O)N[C@H]1c2cc(F)cc(Cl)c2OC[C@H]1O)C(C)(C)C | 31.7
17 | COC(=O)N[C@H](C(=O)N[C@@H](Cc1ccc(-c2ccc(OC)nc2)cc1)[C@@H](O)C[C@@H](Cc1ccccc1F)C(=O)N[C@H]1[C@H](C)CC[C@H]1O)C(C)(C)C | 78.3

Second part, the compound after the results:

Row | clearance [mL/min/kg] | Compound
18 | 46.7 | COC(=O)N[C@H](C(=O)N[C@@H](Cc1ccc(-c2ccc(OC)nc2)cc1)[C@@H](O)C[C@@H](Cc1ccccc1F)C(=O)N[C@H]1c2cc(C)ccc2OC[C@H]1O)C(C)(C)C
19 | 83.3 | COC(=O)N[C@H](C(=O)N[C@@H](Cc1ccc(-c2ccc(OC)nc2)cc1)[C@@H](O)C[C@@H](Cc1ccccc1F)C(=O)N[C@H]1c2cc(C)cc(F)c2OC[C@H]1O)C(C)(C)C

Test system: Human immunodeficiency virus 1
Test: Antiviral activity against wild type Human immunodeficiency virus 1 3B infected in human MT4 cells assessed as inhibition of viral replication
Format: functional, organism-based
Settings: not given
Procedure, shortened: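 EC50 values are averages of at least two independent experiments (typically three to four), each run in quadruplicate. For the serum-shifted line, the same antiviral assay includes 50% human serum, used as a functional measure of plasma protein binding.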

Row | Compound | EC50 [nM]
20 | COC(=O)N[C@H](C(=O)N[C@@H](Cc1ccc(-c2ccc(OC)nc2)cc1)[C@@H](O)C[C@@H](Cc1ccccc1F)C(=O)N[C@H]1c2cc(F)cc(Cl)c2OC[C@H]1O)C(C)(C)C | 2.6
21 | COC(=O)N[C@H](C(=O)N[C@@H](Cc1ccc(-c2ccc(OC)nc2)cc1)[C@@H](O)C[C@@H](Cc1ccccc1F)C(=O)N[C@H]1c2cc(Cl)cc(F)c2OC[C@H]1O)C(C)(C)C | 4.1
22 | COC(=O)N[C@H](C(=O)N[C@@H](Cc1ccc(-c2ccc(OC)nc2)cc1)[C@@H](O)C[C@@H](Cc1ccccc1F)C(=O)N[C@H]1[C@H](C)CC[C@H]1O)C(C)(C)C | 1.1

Other lines, results leading:

Row | EC50 [nM] | Compound
23 | 0.9 | COC(=O)N[C@H](C(=O)N[C@@H](Cc1ccc(-c2ccc(OC)nc2)cc1)[C@@H](O)C[C@@H](Cc1ccccc1F)C(=O)N[C@H]1c2cc(C)ccc2OC[C@H]1O)C(C)(C)C
24 | 2.8 | COC(=O)N[C@H](C(=O)N[C@@H](Cc1ccc(-c2ccc(OC)nc2)cc1)[C@@H](O)C[C@@H](Cc1ccccc1F)C(=O)N[C@H]1c2cc(C)cc(F)c2OC[C@H]1O)C(C)(C)C
